High-throughput results from PubChem.
MT1-MMP act inh – MT1-MMP (human) activation inhibition. P50281. HT1080 RFP-PRO-GFP cells, GFP/RFP ratio fluorescence, overnight; percent of plate control window, DMSO zero. GFP/RFP ratio change, % at 20 µM. 360,000 tested, 0.061% active. AID 651647;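 active means GFP/RFP ratio change of at least 30% with cell ATP level not reduced by more than half and red fluorescence within 50% of control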
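Read-out: GFP/RFP fluorescence ratio; Test system: RFP-PRO-GFP reporter HT1080 cells; Compound dosing: single-point 20 µM compound, 1% DMSO; Times: overnight compound exposure at 37 °C.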
H9c2 TAG inh – inhibitors of triacylglycerol accumulation; 230,000 tested, 0.66% active; H9c2 cells, Nile Red lipid (TAG) fluorescence; cells loaded with 200 µM oleic acid; inhibition, % at 12.5 µM;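 active means pattern-corrected inhibition of lipid staining of at least 50% with the nuclear-stain viability signal not falling by more than 50%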
Efflux pump inh – antifungal efflux pump inhibition, Nile Red retention | S. cerevisiae Candida pump triplex | inhibition, % at 10 µM | 330,000 tested, 0.44% active;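 active means plate passing quality check with inhibition over a set limit, or well fluorescence over plate mean plus 4 SD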;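 further: Nile Red retained in pooled yeast measured as flow cytometry median fluorescence; higher means more Nile Red kept so more efflux inhibition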
HGIII-sPLA2 inh – Inhibits HGIII-sPLA2 liposome hydrolysis, primary screen; QFRET BODIPY PC-A2 liposome hydrolysis, fluorescence; 370,000 tested, 0.56% active; Q9NZ20; inhibition, % at 12.2 µM; AID 743126;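 active means inhibition above mean plus 3 SD of compounds lying within the high and low control bounds, cut at about 19% in these data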
Target sequence (Q9NZ20 whole entry, looked up): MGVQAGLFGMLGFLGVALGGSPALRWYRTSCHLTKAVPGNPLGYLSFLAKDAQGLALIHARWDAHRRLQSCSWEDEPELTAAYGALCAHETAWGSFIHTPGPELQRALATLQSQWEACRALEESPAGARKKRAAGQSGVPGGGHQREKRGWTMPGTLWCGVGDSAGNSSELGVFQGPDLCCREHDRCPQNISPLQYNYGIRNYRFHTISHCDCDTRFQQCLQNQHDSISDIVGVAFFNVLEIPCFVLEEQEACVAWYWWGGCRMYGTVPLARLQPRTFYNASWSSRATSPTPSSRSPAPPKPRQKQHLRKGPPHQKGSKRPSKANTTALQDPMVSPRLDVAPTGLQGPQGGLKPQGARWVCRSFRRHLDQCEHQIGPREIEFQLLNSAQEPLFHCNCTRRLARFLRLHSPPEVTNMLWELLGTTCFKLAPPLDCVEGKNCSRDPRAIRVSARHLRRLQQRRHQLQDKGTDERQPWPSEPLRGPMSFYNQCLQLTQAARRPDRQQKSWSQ
hGIII sPLA2 conf – human GIII-sPLA2 inhibition, confirmation | inhibition, % at 12.2 µM | recombinant hGIII-sPLA2, BODIPY PC-A2 QFRET fluorescence | shares compounds with HGIII-sPLA2 inh | 2,000 tested, 34% active;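 active means mean inhibition across triplicates above the hit cutoff set in the earlier primary screen, cut at about 19% in these data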
535nm interf – counter-screen for HGIII-sPLA2 inhibitors: 535nm fluorescence interference. inhibition, % at 12.2 µM. 2,000 tested, 8.5% active. BODIPY FL product fluorescence interference, QFRET. shares compounds with HGIII-sPLA2 inh;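 active means average inhibition above the solvent-only control mean plus 3 SD, cut at about 6% in these data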
BODIPY interf DR – interferes with 535nm fluorescence in dose response counter-screen; shares compounds with HGIII-sPLA2 inh; BODIPY FL product fluorescence interference, cell-free; IC50, µM; 240 tested, under 10 active;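 active means IC50 at or below 10 µM; inactive means IC50 above 10 µM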
A number is an active result; i = inactive; nt = not tested or not shown. Rows were chosen to be rich in hits. Some 1.3% of all compounds tested hit in one or more screens of this group.

SMILES | MT1-MMP act inh | H9c2 TAG inh | Efflux pump inh | HGIII-sPLA2 inh | hGIII sPLA2 conf | 535nm interf | others
CCOC(=O)c1cc2c(=Cc3ccc(N(C)C)cc3)c3ccccc3n2[n+]1C | i | i | nt | 28 | 35 | i | BODIPY interf DR=i
N=C1SCC(=O)N1c1ncc(Cc2ccc(F)cc2)s1 | i | i | i | i | nt | nt
CCCCCCCCNC(=O)c1cccnc1SCC(=O)Nc1ccc(OC)cc1OC | i | nt | i | 22 | i | i
COc1ccc(/C(C)=N/NC(=S)NCCc2ccccc2)c(O)c1 | i | nt | i | 44 | i | 8.2
O=C(NNC1=NC2(CCCC2)Cc2ccccc21)c1ccncc1 | i | i | i | i | nt | nt
CCCS(=O)(=O)c1c(S(=O)(=O)CCC)c2cnccn2c1C(=O)c1ccc(F)cc1 | i | nt | i | 19 | i | i
Cc1ccccc1Nc1c(-c2ccccn2)nc2ccccn12 | i | i | i | i | nt | nt
Cc1cccc2sc(NNC(=O)C3=COCCO3)nc12 | i | i | i | 21 | 23 | i
Cc1ccc(O)c(N=Nc2nccs2)c1 | i | i | i | 25 | i | 9.9
N#C/C(=C\c1cccc([N+](=O)[O-])c1)c1nnc2n1CCCCC2 | i | nt | i | i | nt | nt
CCC(C)(C)NC(=O)C(c1ccc(OC)cc1)N(C(=O)CCC(=O)Nc1cc(C)on1)C1CC1 (configuration not stated) | i | nt | i | i | nt | nt
O=C(/C=C/c1ccc2c(c1)OCO2)NCc1ccco1 | i | nt | i | 20 | i | i
N#CC1=C(S)N(c2ccccc2)C(c2ccc(-c3ccc(Cl)c(Cl)c3)o2)NC1=O (configuration not stated) | i | i | i | i | nt | nt
Cn1c(=O)c2[nH]c(=S)n(Cc3ccccc3)c2n(C)c1=O | i | i | nt | 23 | i | i
Cc1ccccc1-c1cc(C(=O)NCC2CC2)nn1CC1CC(c2cccc([N+](=O)[O-])c2)=NO1 (configuration not stated) | i | i | i | i | nt | nt
CCn1c(CSCc2ccc(C)cc2)n[nH]c1=S | i | nt | i | 30 | 25 | i
CCOc1ccc(/C=C/C(=O)OCC(=O)NCCc2ccc(OCC)c(OCC)c2)cc1OC | i | i | i | i | nt | nt
CCCCn1c(-c2nn(C)c(C)c2Cl)n[nH]c1=S | i | i | i | 20 | 24 | i
COC(=O)c1nc(NC(=O)c2cc(OC)c(OC)c(OC)c2)n[nH]1 | i | nt | i | i | nt | nt
CC(C)Cn1c(/C=N/Nc2nc3ccccc3[nH]2)nc2ccccc21 | i | nt | nt | 29 | 39 | i
CC(C)c1ccc(NC(=O)Nc2nc(C(N)CCc3ccccc3)cs2)cc1 (configuration not stated) | i | i | nt | 21 | i | i
COc1cccc(CNC(=O)C[C@H]2CC[C@H]3[C@@H](COc4ccc(NC(=O)c5cccs5)cc4C(=O)N3C)O2)c1 | nt | nt | nt | i | nt | nt
CCOc1ccc(NC(=O)NN2C(C)CCCC2C)cc1 (configuration not stated) | i | nt | i | i | nt | nt
Cc1c(-c2csc(N)n2)c2ccccc2n1C | i | nt | i | 20 | i | i
CC(C)(C)NC(=S)N1CCC2CC1c1cc(-c3ccc4c(c3)OCO4)ccc12 (configuration not stated) | i | nt | nt | 22 | i | i
SMILES | MT1-MMP act inh | H9c2 TAG inh | Efflux pump inh | HGIII-sPLA2 inh | hGIII sPLA2 conf | 535nm interf | others
C#CCSc1nnc(-c2sc(-c3ccccc3)nc2C)n1C | i | i | i | i | nt | nt
O=C(COc1ccc(/C=N/NC(=O)c2ccccc2)cc1)Nc1ccc([N+](=O)[O-])cc1 | i | i | i | i | nt | nt
COc1cccc(N2CC(=O)Nc3c(oc4nc(-c5ccccc5)cc(C)c34)C2=O)c1 | i | i | i | 20 | i | i
Cc1ccn2c(Nc3ccccc3)c(-c3ccccn3)nc2c1 | i | i | i | 20 | i | i
Cc1ccc2c(c1)N(C(=O)CCC(=O)NCCCN1CCN(C)CC1)CC(C)O2 (configuration not stated) | i | i | i | i | nt | nt
COc1cc(NC(=S)N2CCN(c3ccccn3)CC2)c(OC)cc1Cl | i | i | i | 22 | i | i
COc1ccc(CCN(C)Cc2ccc(C(=O)Nc3ccccc3)cc2)cc1OC | i | i | i | i | nt | nt
CCN(C[C@H]1N[C@@](Cc2ccccc2)(C(=O)OC)[C@H]2C(=O)N(C)C(=O)[C@@H]12)C(=O)NC(C)C | i | i | i | i | nt | nt
CC(C)(c1ccccc1)c1ccc(OCCCN2CCNCC2)cc1 | i | i | i | i | nt | nt
